Data set [1] in a line: Selectivity index, ratio of CC50 for human MT4 cells to EC50 for wild type HIV-1 NL4-3 infected in human MT4 cells. In kind it is toxicity, cell-based. The settings on record: read-out: Ratio CC50/EC50. The method, boiled down:
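Ratio of CC50 to EC50, both from MTT readings in MT-4 cells at day 5. CC50 was taken in mock-infected cells and EC50 in cells infected with wild-type NL4-3. Values are means of at least two experiments.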

In data set [2] the test system is Human immunodeficiency virus 1. In words: Antiviral activity against wild type HIV-1 NL4-3 infected in human MT4 cells assessed as inhibition of virus-induced cytopathic effect by MTT method. It is filed as functional, organism-based. The settings on record: Human immunodeficiency virus 1, NL4-3, MT4. The method, boiled down:
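MT-4 lymphoid cells infected with wild-type HIV-1 NL4-3 while exposed to a range of drug concentrations. Viable cells counted by tetrazolium (MTT) colorimetry at day 5 post-infection. Means of at least two experiments.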
For orientation: Cytopathic effects are the visible damage that an infection or toxin causes in cultured cells.

Data set [3] concerns Human immunodeficiency virus 1. In words: Antiviral activity against HIV-1 harboring NNTRI-resistant reverse transcriptase Y188L mutant infected in human MT4 cells assessed as inhibition of virus-induced cytopathic effect by MTT method. In kind it is functional, organism-based. The settings on record: Human immunodeficiency virus 1, MT4. In outline: (§1)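 MT-4 lymphoid cells infected with HIV-1 carrying RT K103N, Y181C or Y188L, with a range of drug concentrations present. Viable cells counted by MTT colorimetric assay at day 5 post-infection. […] Highest concentration tested was limited by precipitation in culture medium. Means of at least two experiments.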

In data set [4] the test system is Human immunodeficiency virus 1. In words: Antiviral activity against HIV-1 harboring NNTRI-resistant reverse transcriptase Y181C mutant infected in human MT4 cells assessed as inhibition of virus-induced cytopathic effect by MTT method. The settings on record: Human immunodeficiency virus 1, MT4. It is filed as functional, organism-based. In outline: as §1
In data set [5] the test system is Human immunodeficiency virus 1. Nature of the data set: Antiviral activity against HIV-1 harboring NNTRI-resistant reverse transcriptase K103N mutant infected in human MT4 cells assessed as inhibition of virus-induced cytopathic effect by MTT method. In kind it is functional, organism-based. The settings on record: Human immunodeficiency virus 1, MT4.
The nature of data set [6]: Cytotoxicity against human MT4 cells assessed as induction of cell death by MTT method. It is filed as cell-based. In outline: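 Mock-infected MT-4 cells exposed to a range of drug concentrations. Viability read by MTT colorimetry at day 5. […] Top concentration was limited where compound precipitated in the culture medium. Means of at least two experiments.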
Background: Formazan colour is commonly taken as a measure of viable cells.

Data set [7] addresses Human immunodeficiency virus type 1 reverse transcriptase (Human immunodeficiency virus 1) (UniProt Q72547).
Data set [8] relates to Human immunodeficiency virus type 1 reverse transcriptase (Human immunodeficiency virus 1), Q72547 [K103N].
Data set [9] deals with Human immunodeficiency virus type 1 reverse transcriptase (Human immunodeficiency virus 1), Q72547 [L100I].

What is called EC50 is the concentration giving half of the maximal effect. As a reminder, the CC50 is the concentration giving 50% cytotoxicity. Regarding `Cc1c(Cc2c(F)cccc2Cl)nc(SC2CCCC2)[nH]c1=O`, the selectivity ratio in data set [1] was over 394. For the same molecule, the EC50 in data set [2] was 180 nM; in data set [3], over 71000 nM; in data set [4], over 71000 nM; in data set [5], over 71000 nM. Also, the half-maximal cytotoxic concentration (CC50) in data set [6] is over 71000 nM.

For the molecule `Cc1c([C@H](C)c2c(F)cccc2Cl)nc(SC(C)C)[nH]c1=O`, the EC50 in data set [2] came to 0.03 nM; in data set [3] it was 350 nM; in [4], 150 nM; in [5], 10 nM. Also, the CC50 in data set [6] was over 23500 nM.

As for `Cc1c([C@@H](C)c2c(F)cccc2Cl)nc(SC(C)C)[nH]c1=O`, the EC50 in [2] was 220 nM; in data set [3], over 36900 nM; in data set [4], over 36900 nM; in data set [5], over 36900 nM. Further, the CC50 in data set [6] was over 36900 nM.

`Cc1c([C@@H](C)c2c(F)cccc2F)nc(SC2CCCC2)[nH]c1=O`: in data set [7], the pID50 stood at 6.

`Cc1c([C@H](C)c2c(F)cccc2F)nc(SC2CCCC2)[nH]c1=O`: the pID50 in data set [7] turned out to be 8.1.

For `Cc1c(C(C)c2c(F)cccc2Cl)nc(SC(C)C)[nH]c1=O` (racemic), the EC50 in data set [2] was found to be 0.04 nM; in data set [3], 3400 nM; in data set [4], 250 nM; in data set [5], 140 nM. For the same molecule, in data set [6], the CC50 was over 15000 nM.

For `CCC(C)Sc1nc(C(C)c2c(F)cccc2Cl)c(C)c(=O)[nH]1` (racemic), the EC50 in data set [2] is 0.3 nM; in data set [3], over 1500 nM; in [4], 390 nM; in [5], 320 nM. The CC50 in data set [6] is over 1500 nM.

On to `CCc1c(C(C)c2c(F)cccc2Cl)nc(SC(C)C)[nH]c1=O` (racemic), for which the selectivity ratio in data set [1] is over 3. Further, the EC50 in [2] is 960 nM; in data set [3], over 3000 nM; in [4] it was over 3000 nM; in data set [5] it was over 3000 nM. For the same molecule, the ID50 in data set [8] was determined as 2600 nM; in data set [7], 48 nM; in [9], 1100 nM. In addition, the 50% cytotoxic concentration (CC50) in data set [6] is over 3000 nM.

On to `CCCSc1nc(C(C)c2c(F)cccc2Cl)c(CC)c(=O)[nH]1` (racemic), for which the selectivity ratio in data set [1] was over 107. Also, the EC50 was 28 nM in data set [2], over 3000 nM in data set [3], over 3000 nM in [4] and over 3000 nM in data set [5]. Further, the ID50 in data set [8] amounted to 2600 nM; in data set [7], 10 nM; in data set [9], 230 nM. Moreover, the CC50 in data set [6] was over 3000 nM.

For `CCc1c(C(C)c2c(F)cccc2Cl)nc(SC(C)CC)[nH]c1=O` (racemic), the selectivity ratio in data set [1] is over 11. The EC50 in [2] was 270 nM; in data set [3], over 3000 nM; in data set [4], over 3000 nM; in data set [5], over 3000 nM. Besides, the ID50 worked out at 2400 nM in [8], 8 nM in data set [7] and 400 nM in data set [9]. For the same molecule, the CC50 in data set [6] is over 3000 nM.

As for `CCCCSc1nc(C(C)c2c(F)cccc2Cl)c(CC)c(=O)[nH]1` (racemic), the selectivity ratio in [1] was over 47. Moreover, the EC50 is 64 nM in data set [2], over 3000 nM in data set [3], over 3000 nM in data set [4] and over 3000 nM in data set [5]. The results for the ID50 in [8], in data set [7] and in data set [9] were 2300 nM, 22 nM and 330 nM, respectively. Besides, in data set [6], the 50% cytotoxic concentration (CC50) was over 3000 nM.

Consider `CCc1c(C(C)c2c(F)cccc2Cl)nc(SC2CCCC2)[nH]c1=O` (racemic), for which the EC50 in data set [2], in data set [3], in data set [4] and in data set [5] was over 3000 nM in each case. Besides, the ID50 came to 1800 nM in data set [8], 24 nM in data set [7] and 530 nM in data set [9]. For the same molecule, the CC50 in [6] was over 3000 nM.

Consider `CCC(c1nc(SC(C)C)[nH]c(=O)c1C)c1c(F)cccc1Cl` (racemic), for which, in data set [1], the selectivity ratio is over 36. Further, the EC50 in data set [2] was 84 nM; in data set [3], over 3000 nM; in data set [4], over 3000 nM; in data set [5], over 3000 nM. In addition, the ID50 is 420 nM in data set [8], 6 nM in [7] and 120 nM in data set [9]. Also, the CC50 in data set [6] was over 3000 nM.

On to `CCC(C)Sc1nc(C(CC)c2c(F)cccc2Cl)c(C)c(=O)[nH]1` (racemic), for which the selectivity ratio in [1] is over 56. In addition, the EC50 in data set [2] was 54 nM; in data set [3], over 3000 nM; in data set [4] it was over 3000 nM; in data set [5], over 3000 nM. Besides, the results for the ID50 in [8], in data set [7] and in [9] were 450 nM, 2 nM and 120 nM, respectively. In addition, in data set [6], the CC50 was over 3000 nM.

Turning to `CCCCSc1nc(C(CC)c2c(F)cccc2Cl)c(C)c(=O)[nH]1` (racemic), the selectivity ratio in [1] was over 27. For the same molecule, the EC50 was 110 nM in data set [2], over 3000 nM in data set [3], over 3000 nM in data set [4] and over 3000 nM in [5]. Moreover, the ID50 was 1000 nM in data set [8], 3 nM in [7] and 260 nM in [9]. Further, the CC50 in [6] was over 3000 nM.

With `CCC(c1nc(SC2CCCC2)[nH]c(=O)c1C)c1c(F)cccc1Cl` (racemic), the selectivity ratio in data set [1] is over 5. The EC50 in data set [2] was 580 nM; in data set [3], over 3000 nM; in [4], over 3000 nM; in [5] it was over 3000 nM. Moreover, the results for the ID50 in data set [8], in data set [7] and in data set [9] were 340 nM, 4 nM and 68 nM, respectively. Besides, in [6], the CC50 was over 3000 nM.

With `CCCSc1nc(C(C)c2c(F)cccc2F)c(C)c(=O)[nH]1` (racemic), the selectivity ratio in data set [1] is over 107. Moreover, the EC50 in data set [2] is 28 nM; in data set [3] it was over 3000 nM; in data set [4], over 3000 nM; in data set [5] it was over 3000 nM. In addition, the ID50 in data set [8] was determined as 380 nM; in [7], 1 nM; in data set [9], 230 nM. The CC50 in data set [6] is over 3000 nM.

For the molecule `CCc1c(C(C)c2c(F)cccc2F)nc(SC(C)C)[nH]c1=O` (racemic), the selectivity ratio in [1] is over 34. The EC50 in data set [2] was 89 nM; in [3] it was over 3000 nM; in data set [4] it was over 3000 nM; in data set [5], over 3000 nM. Besides, the ID50 in data set [8] was determined as 830 nM; in [7], 12 nM; in data set [9] it was 27200 nM. Also, the CC50 in [6] was over 3000 nM.

Regarding `CCCCSc1nc(O)c(C)c(C(C)c2c(F)cccc2F)n1` (racemic), the selectivity ratio in data set [1] was over 60. Also, the EC50 in [2] is 50 nM; in [3], over 3000 nM; in [4] it was over 3000 nM; in data set [5], over 3000 nM. The ID50 in data set [8] was found to be 450 nM; in data set [7], 3 nM; in data set [9], 230 nM. For the same molecule, the CC50 in data set [6] was over 3000 nM.

Consider `Cc1c(C(C)c2c(F)cccc2F)nc(SC(C)C)[nH]c1=O` (racemic), for which the selectivity ratio in data set [1] is over 3000. In data set [6], the CC50 is over 3000 nM.

As for `O=C1Nc2ccc(Cl)cc2[C@@](C#CC2CC2)(C(F)(F)F)O1` [EFAVIRENZ], the EC50 amounted to 1970 nM in [3] and 13 nM in data set [4]. In data set [6], the CC50 is over 3000 nM.

As to `Cc1ccnc2c1NC(=O)c1cccnc1N2C1CC1` [NEVIRAPINE], the EC50 in data set [3] and in [4] was over 7000 nM in each case. In addition, the CC50 in data set [6] is over 7000 nM.
